core dimer inh – inhibitors of HCV core protein dimerization, primary screen, biochemical, TR-FRET, high-throughput; TR-FRET GST/Flag-core106 dimerization, 1536-well; 0.33% of 300,000 active; inhibition, % at 5 µM;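 active = inhibition above the mean of all tested compounds plus 3 SD, set per screening campaign, cut at about 45% in these data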
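System – GST-tagged and Flag-tagged HCV core protein residues 1-106 · Repeats – one well for each compound · Technique – TR-FRET 671 and 617 nm emission · Doses – one concentration, 5 µM, in 0.5% DMSO · Times – 4 h, 22.5 °C incubation · Also added – Eu donor and XL665 acceptor anti-tag antibodies · Measure – percent inhibition of core106 dimerization signal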
IMP-1 inh-1 – IMP-1 metallo-beta-lactamase inhibitors, primary screen, biochemical, epi-absorbance readout, Pseudomonas aeruginosa enzyme; metallo-beta-lactamase IMP-1 (Pseudomonas aeruginosa); purified IMP-1, nitrocefin hydrolysis, epi-absorbance fluorescence; inhibition, % at 5.6 µM; 0.45% of 290,000 active; AID 1556, 2009;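 active = inhibition above the mean plus 3 SD of all compounds in the same screening run, cut at about 4.5% in these data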
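System: purified recombinant IMP-1 beta-lactamase. Medium: Zinc- and detergent-supplemented HEPES buffer, pH 7.1. Compound: one 5.6 µM dose […]. Schedule: 15 min preincubation plus 25 min reaction at 25 °C. Technique: Epi-absorbance fluorescence, 480 nm excitation, 530 nm emission.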
VIM-2 inhibitor – VIM-2 metallo-beta-lactamase inhibitors, primary screen, biochemical, epi-absorbance readout, Pseudomonas aeruginosa enzyme | 0.89% of 290,000 active | purified VIM-2, nitrocefin hydrolysis, epi-absorbance fluorescence | inhibition, % at 5.6 µM;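 active = inhibition above the mean of all tested compounds plus 3 SD, cutoff set per screening run, cut at about 7.5% in these data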;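 also: red hydrolysis product quenches plate fluorescence so inhibitors raise well fluorescence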
NadD block – inhibitors of S. aureus NadD, primary screen, biochemical, colorimetric, uHTS | 0.78% of 360,000 active | purified NadD enzyme, colorimetric absorbance read-out | Nicotinate-nucleotide adenylyltransferase NadD (Staphylococcus aureus N315) | inhibition, % at 20 µM | AID 602399, 2012; in the data active = inhibition above about 26%
IMP-1 inh-2 – IMP-1 metallo-beta-lactamase inhibitors, confirmation, selectivity assay for selective VIM-2 inhibitor project, biochemical, epi-absorbance readout, triplicate; shares compounds with VIM-2 inhibitor; purified IMP-1, nitrocefin hydrolysis, epi-absorbance fluorescence; inhibition, % at 5.6 µM; 1,300 tested, under 10 active; call rule not given here
VIM-2 FRET inh – VIM-2 inhibitors in FRET format, confirmation, artefact control for selective VIM-2 inhibitor project, biochemical, epi-absorbance artifact exclusion; shares compounds with VIM-2 inhibitor; purified VIM-2, CCF2 FRET substrate hydrolysis; inhibition, % at 5.6 µM; 23% of 1,300 active; AID 1857, 2009;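 active = inhibition above the mean of all tested compounds plus 3 SD, cut at about 19% in these data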
TEM-1 inh – TEM-1 serine beta-lactamase inhibitors, counter-screen for VIM-2 inhibitor project, biochemical, epi-absorbance, HTS | shares compounds with VIM-2 inhibitor | Purified TEM-1, nitrocefin hydrolysis, epi-absorbance fluorescence | inhibition, % at 5.6 µM | 3% of 1,300 active | AID 1866, 2009;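 active = inhibition above that campaign's mean inhibition plus 3 SD, cut at about 0.46% in these data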
Target sequence (P62593 whole entry, looked up): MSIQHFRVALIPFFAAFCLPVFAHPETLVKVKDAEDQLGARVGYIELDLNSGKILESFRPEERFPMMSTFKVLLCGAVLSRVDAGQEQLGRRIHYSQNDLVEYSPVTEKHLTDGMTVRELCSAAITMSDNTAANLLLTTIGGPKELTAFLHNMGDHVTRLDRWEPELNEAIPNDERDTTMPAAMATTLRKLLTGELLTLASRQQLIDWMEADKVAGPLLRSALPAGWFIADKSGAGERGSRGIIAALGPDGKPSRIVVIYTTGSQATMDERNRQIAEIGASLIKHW
VIM-2 inh conf – VIM-2 metallo-beta-lactamase inhibitors, confirmation, biochemical, epi-absorbance, hits shared with IMP-1 screen; shares compounds with VIM-2 inhibitor; purified VIM-2, nitrocefin hydrolysis; inhibition, % at 5.6 µM; 96% of 1,300 active;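 active = inhibition of the VIM-2 beta-lactamase enzyme above about 11% from the earlier first-round screen, limit read from the data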
A number is an active result; – = inactive; · = no result shown. The list is not random: actives were taken first. Their share in the collection is about 1.9%.

SMILES	core dimer inh	IMP-1 inh-1	VIM-2 inhibitor	NadD block	IMP-1 inh-2	VIM-2 FRET inh	TEM-1 inh	VIM-2 inh conf
Cc1ccc(/C=c2\sc3nc(-c4ccco4)nn3c2=O)o1	62	–	–	–	·	·	·	·
COc1ccc(Cl)cc1Nc1nc(Cl)nc(NCCO)n1	·	·	·	–	·	·	·	·
Cc1ccc(NC(=O)CN(C)C(=O)CCC(=O)c2cccs2)cc1	–	8.9	–	–	·	·	·	·
Cc1cc(=O)oc2c(C)c(OC(C)C(=O)NCCCn3ccnc3)ccc12 (stereo not drawn)	–	–	15.5	–	–	–	–	31.0
CCOc1ccc2nc(NCCNC(=S)NCCCN(C)C)c(C#N)cc2c1	–	–	13	–	–	–	–	18
COc1cccc(-n2c(CNC(=O)OC(C)(C)C)n[nH]c2=S)c1	–	–	19	–	–	44	–	27
CCOC(=O)c1c(-c2ccccc2)oc2ccc(OCC)cc12	–	–	–	–	·	·	·	·
COc1ccc(Cc2nc3ccc(C(=O)NCc4ncc(C)[nH]4)cc3o2)cc1OC	–	–	38	–	–	–	–	50
CCc1ccc(N(C(=O)c2csnn2)C(C(=O)NC(C)(C)CC)c2ccccn2)cc1 (stereo not drawn)	–	–	–	–	·	·	·	·
CC(=O)N1N=C(c2ccc(C)cc2)CC1c1ccco1 (stereo not drawn)	–	–	–	–	·	·	·	·
Cc1cccc(-c2n[nH]c(=S)n2-c2ccccc2)c1[N+](=O)[O-]	–	–	34	–	–	62	–	44
Cc1ccc2nc(-c3ccc(SCC(=O)Nc4ccc5c(c4)OCCO5)nc3)[nH]c2c1	–	–	–	–	·	·	·	·
CCn1cc(C(=O)NCCCN(C)C)c(=O)c2cc(F)c(N3CCN(C)CC3)cc21	–	–	21	–	–	–	–	36
O=c1c(-c2n[nH]c(=S)n2-c2ccccc2)cccn1Cc1cccc(Cl)c1	–	–	25	–	–	48	–	31
COc1ccc(-c2cc(C(F)(F)F)c3c(N)c(C(=O)NCCSC)sc3n2)cc1	–	–	–	–	·	·	·	·
O=C(CSc1nnc(NC(=O)c2ccccc2[N+](=O)[O-])s1)NC1CCCC1	–	–	15	–	–	32	–	19
Cc1cc(OCC(=O)NCc2cccnc2)c2c(C)c(C)c(=O)oc2c1	–	–	21.7	–	–	–	–	31.0
O=C(NCC1CCCO1)c1ccc[nH]1 (stereo not drawn)	–	–	–	–	·	·	·	·
Cn1c(C(=O)NCCCN2CCN(c3ccccc3F)CC2)cc2c(=O)n(C)c3ccccc3c21	–	–	15	–	–	–	–	25
Cc1ccc2c(C)nc(/N=C(\N)NC(=O)N3c4ccccc4Sc4ccccc43)nc2c1	–	–	–	–	·	·	·	·
CCc1cc(=O)oc2c3c(cc(OCC(=O)Nc4cccnc4)c12)OC(C)(C)CC3	–	–	67	–	–	–	–	78
COc1ccc(-c2nc(C#N)c(N3CCN(C(=O)c4ccco4)CC3)o2)cc1OC	–	7.7	–	–	·	·	·	·
Cc1ccccc1-n1c(-c2ccco2)n[nH]c1=S	–	–	14	–	–	45	–	31
CCOc1ccccc1N1CCN(CC(=O)Nc2nccs2)CC1	·	·	·	–	·	·	·	·
CCN1C(=O)/C(=C\c2ccc(-c3cccc(C(=O)OC)c3)o2)SC1=Nc1ccc(C(=O)O)cc1	–	–	–	·	·	·	·	·
CN(CCO)c1ncnc2c1sc1nc(N3CCOCC3)c3c(c12)CCC3	–	–	–	–	·	·	·	·

Source: PubChem BioAssay (several laboratories)
